Laboratory results as given in ChEMBL document CHEMBL1121726, “Pyrazolopyrimidine nucleosides. 12. Synthesis and biological activity of certain pyrazolo[3,4-d]pyrimidine nucleosides related to adenosine” (1981).
The source made the active and inactive calls. The rule behind the calls is not given here.

Legend:
L1210 [1] = assay: Toxicity against L1210 leukemic cells 1-5 days after administration of 400 mg/kg of the compound; nt= No higher dose tested; type: functional, organism-based; set-up: dose 400 mg/kg; details: Mus musculus
Outline: (§1)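 Mice bearing L1210 or P388 leukemia were injected at the stated dose per injection on the listed days after tumor-cell inoculation. Host toxicity scores whether higher doses on the same schedule caused drug-induced shortening of life span: y = yes, n = no, nt = no higher dose tested.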

L1210 [2] = assay: Increase in life span of tumor L1210 leukemic mice 1-5 days after 400 mg/kg administered; type: functional, Mus musculus
Outline: (§2)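 Mice bearing L1210 or P388 leukemia were injected with drug at the listed dose per injection on the listed days after tumor-cell inoculation. ILS was the percentage increase in life span of treated mice over untreated tumor-bearing controls.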

L1210 [3] = assay: Toxicity against L1210 leukemic cells 1-5 days after administration of 50 mg/kg of the compound; Yes; type: functional, organism-based; set-up: dose 50 mg/kg; details: Mus musculus; outline: as §1
L1210 [4] = assay: In vitro inhibition of growth of L1210 mouse leukemic cells; type: functional; details: read-out: ID50 (the source's name)
Outline: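 L1210 cells grown in static suspension culture in Fischer's medium for leukemic cells of mice, exposed to a range of test-compound concentrations. Growth rate measured over 3 days.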

L1210 [5] = assay: Increase in life span of tumor L1210 leukemic mice 1-5 days after 50 mg/kg administered; type: functional, Mus musculus; outline: as §2
L1210 [6] = assay: Increase in life span of tumor L1210 leukemic mice 1-9 days after 200 mg/kg administered; type: functional, Mus musculus; outline: as §2
L1210 [7] = assay: Toxicity against L1210 leukemic cells 1-9 days after administration of 200 mg/kg of the compound; Yes; type: functional, organism-based; set-up: dose 200 mg/kg; details: Mus musculus; outline: as §1
L1210 [8] = assay: Toxicity against L1210 leukemic cells 1-5 days after administration of 25 mg/kg of the compound; Yes; type: functional, organism-based; set-up: dose 25 mg/kg; details: Mus musculus; outline: as §1
L1210 [9] = assay: Increase in life span of tumor L1210 leukemic mice 1-5 days after 25 mg/kg administered; type: functional, Mus musculus; outline: as §2
P388 [10] = assay: Increase in life span of tumor P388 leukemic mice 1,5,9 days after 100 mg/kg administered
L1210 [11] = assay: Number of mice surviving 1-5 days after 25 mg/kg administered; 1/12; type: functional, Mus musculus
P388 [12] = assay: Toxicity against P388 leukemic cells 1,5,9 days after administration of 100 mg/kg of the compound; Yes; details: Mus musculus
P388 [13] = assay: Increase in life span of tumor P388 leukemic mice 1-9 days after 3 mg/kg administered; type: functional, Mus musculus; outline: as §2
L1210 [14] = assay: Increase in life span of tumor L1210 leukemic mice 1-9 days after 3.12 mg/kg administered; type: functional, Mus musculus; outline: as §2
L1210 [15] = assay: Toxicity against L1210 leukemic cells 1-9 days after administration of 3.12 mg/kg of the compound; Yes; type: functional, organism-based; set-up: dose 3.12 mg/kg; details: Mus musculus; outline: as §1
P388 [16] = assay: Toxicity against P388 leukemic cells 1-9 days after administration of 3 mg/kg of the compound; Yes; type: functional, organism-based; set-up: dose 3 mg/kg; details: Mus musculus; outline: as §1
L1210 [17] = assay: Number of mice surviving 1-5 days after 200 mg/kg administered; 2/6; type: functional, Mus musculus
P388 [18] = assay: Toxicity against P388 leukemic cells 1-9 days after administration of 6 mg/kg of the compound; y= Yes; type: functional, organism-based; set-up: dose 6 mg/kg; details: Mus musculus
Outline: (§3)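 Host toxicity was scored in leukemia-bearing mice as drug-induced shortening of life span when higher doses were given on the same schedule: y = yes, n = no, nt = no higher dose tested.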

L1210 [19] = assay: Increase in life span of tumor L1210 leukemic mice 1-5 days after 200 mg/kg administered; type: functional, Mus musculus; outline: as §2
L1210 [20] = assay: Toxicity against L1210 leukemic cells 1-5 days after administration of 200 mg/kg of the compound; nt= No higher dose tested; type: functional, organism-based; set-up: dose 200 mg/kg; details: Mus musculus; outline: as §3
P388 [21] = assay: Increase in life span of tumor P388 leukemic mice 1-9 days after 6 mg/kg administered; type: functional, Mus musculus; outline: as §2
L1210 [22] = assay: […] against L1210 leukemic cells 1-5 days after administration of 400 mg/kg of the compound; No higher dose tested; type: functional, organism-based; set-up: dose 400 mg/kg; details: Mus musculus
L1210 [23] = assay: Toxicity against L1210 leukemic cells 1-5 days after administration of 200 mg/kg of the compound; Yes; type: functional, organism-based; set-up: dose 200 mg/kg; details: Mus musculus; outline: as §1
L1210 [24] = assay: Increase in life span of tumor L1210 leukemic mice 1-5 day after 200 mg/kg administered; type: functional, Mus musculus; outline: as §2
L1210 [25] = assay: […] against L1210 leukemic cells 1-5 days after administration of 200 mg/kg of the compound; Yes; type: functional, organism-based; set-up: dose 200 mg/kg; details: Mus musculus

## COC(=N)c1nn(C2O[C@H](CO)[C@@H](O)[C@H]2O)c2ncnc(N)c12 (stereo not given in full)
L1210 [1]
  Toxicity: No higher dose tested
L1210 [2]
  ILS: 64

## CNc1ncnc2c1cnn2C1O[C@H](CO)[C@@H](O)[C@H]1O (stereo not given in full)
L1210 [3]
  Toxicity: Active
L1210 [4]
  IC50: > 100 µM
L1210 [5]
  ILS: 4

## NNc1ncnc2c1cnn2C1O[C@H](CO)[C@@H](O)[C@H]1O (stereo not given in full)
L1210 [4]
  IC50: 60 µM
L1210 [6]
  ILS: 12
L1210 [7]
  Toxicity: Active

## O=c1[nH]cnc2c1cnn2[C@@H]1O[C@H](CO)[C@@H](O)[C@H]1O
L1210 [1]
  Toxicity: No higher dose tested
L1210 [2]
  ILS: 2

## OC[C@H]1OC(n2ncc3c(NCc4ccccc4)ncnc32)[C@H](O)[C@@H]1O (stereo not given in full)
L1210 [8]
  Toxicity: Active
L1210 [9]
  ILS: 3

## N/C(=N\O)c1nn(C2O[C@H](CO)[C@@H](O)[C@H]2O)c2ncnc(N)c12 (stereo not given in full)
P388 [10]
  ILS: 33
L1210 [4]
  IC50: 0.18 µM
L1210 [11]
  Cures: 1
P388 [12]
  Toxicity: Active
L1210 [8]
  Toxicity: Active
L1210 [9]
  ILS: 78

## NC(=S)c1nn(C2O[C@H](CO)[C@@H](O)[C@H]2O)c2ncnc(N)c12 (stereo not given in full)
P388 [13]
  ILS: 34
L1210 [14]
  ILS: 46
L1210 [15]
  Toxicity: Active
P388 [16]
  Toxicity: Active

## NC(=O)c1nn(C2O[C@H](CO)[C@@H](O)[C@H]2O)c2ncnc(N)c12 (stereo not given in full)
L1210 [4]
  IC50: 0.1 µM
L1210 [17]
  Cures: 2
P388 [18]
  Toxicity: No higher dose tested
L1210 [19]
  ILS: 136
L1210 [20]
  Toxicity: No higher dose tested
P388 [21]
  ILS: 90

## OC[C@H]1OC(n2ncc3c(Nc4ccccc4)ncnc32)[C@H](O)[C@@H]1O (stereo not given in full)
L1210 [22]
  Toxicity: No higher dose tested
L1210 [2]
  ILS: -4

## CSc1ncnc2c1cnn2C1O[C@H](CO)[C@@H](O)[C@H]1O (stereo not given in full)
L1210 [23]
  Toxicity: Active
L1210 [4]
  IC50: 9 µM
L1210 [24]
  ILS: 19

## O=[N+]([O-])c1ccc(CSc2ncnc3c2cnn3C2O[C@H](CO)[C@@H](O)[C@H]2O)cc1 (stereo not given in full)
L1210 [19]; Mus musculus, L1210
  ILS at 200 mg/kg: 1%
L1210 [25]
  Toxicity: Active
